Laboratory results taken from ChEMBL document CHEMBL4610117 (J Med Chem, 2020).
Activity calls are given as the source filed them. The rule behind the calls is not given here.

How the values were obtained:
[1] = target: T1, Serine/threonine-protein kinase ATR (Homo sapiens, UniProt Q13535); experiment: Inhibition of 5'-TAMRA-labeled tracer 3',6'-bis(dimethylamino)-N-(4-{[2(1H-indol-4-yl)-6-(morpholin-4-yl)-pyrimidin-4-yl]amino}butyl)-3-oxo-3H-spiro[2-benzofuran-1,9'-xanthene]-5-carboxamide binding to recombinant human full-length N-terminal Flag-tagged ATR expressed in HEK293-6E cells co-expressing human full-length STREP-tagged ATRIP preincubated for 10 mins followed by tracer addition and measured after 30 mins by TR-FRET assay; assay type: cell-based
HT-29 [2] = experiment: Antiproliferative activity against human HT-29 cells assessed as reduction in cell viability measured after 4 days by crystal violet staining based assay; assay type: functional; conditions: HT-29, 96 h
Procedure, shortened: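 Cells plated at 2000 (HT-29) or 3000 (LoVo) per point in DMEM/Ham's F12 with 2 mM L-glutamine and 10% FCS. After 24 h adherence, compounds were added at 0.001–10 μM (0.1% DMSO final) and incubated continuously for 4 d at 37 °C. Cells were glutaraldehyde-fixed, stained with crystal violet and read at 595 nm.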

[3] = Selectivity ratio of IC50 for inhibition of PI3K/AKT/mTOR signaling pathway in human MCF7 cells to IC50 for inhibition of ATR in human HT-29 cells
[4] = target: T1, Serine/threonine-protein kinase ATR; experiment: Inhibition of ATR in human HT-29 cells assessed as reduction in histone H2AX phosphorylation measured after 30 mins by immunofluorescence cytometric assay; assay type: cell-based
Procedure, shortened: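 HT-29 cells were seeded at 12000/point in DMEM/Ham's F12 with 2 mM L-glutamine and 10% FCS and grown 24 h at 37 °C. Compound (1 nM–10 μM final) was added with hydroxyurea (2.5 mM final) for 30 min at 37 °C.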

[5] = Lipophilicity, log D of the compound in pH 7.5 MeCN/H2O solution by reversed-phase HPLC analysis
[6] = target: Voltage-gated inwardly rectifying potassium channel KCNH2 (Homo sapiens, UniProt Q12809); experiment: Inhibition of recombinant human ERG stably expressed in HEK293 cells at -80 mV by whole cell voltage clamp method
physchem = conditions: pH 6.5
[7] = Clearance in rat liver microsomes at 1 uM measured after 2 to 60 mins in presence of NADP by LC-MS/MS analysis; assay type: ADME, Microsome
[8] = Clearance in Han-Wistar rat hepatocytes at 1 uM measured after 2 to 90 mins by LC-MS/MS analysis; assay type: ADME, cell-based, Hepatocyte
[9] = Apparent permeability across apical to basolateral side in human Caco2 cells at 2 uM measured after 2 hrs by LC-MS/MS analysis; conditions: Caco-2
[10] = Efflux ratio of apparent permeability across basolateral to apical side over apical to basolateral side in human Caco2 cells at 2 uM; conditions: Caco-2
[11] = Oral bioavailability in Wistar rat at 0.6 to 1 mg/kg by LC-MS/MS analysis; assay type: ADME, organism-based; conditions: in vivo
[12] = Apparent half life in Wistar rat at 0.3 to 0.5 mg/kg, iv administered as bolus dose by LC-MS/MS analysis; assay type: ADME, organism-based; conditions: in vivo, read-out: t1/2(app) (converted)
[13] = Volume of distribution at steady state in Wistar rat at 0.3 to 0.5 mg/kg, iv administered as bolus dose by LC-MS/MS analysis; assay type: ADME, organism-based; conditions: in vivo, read-out: Vdss
[14] = Clearance in Wistar rat at 0.3 to 0.5 mg/kg, iv administered as bolus dose by LC-MS/MS analysis; assay type: ADME, organism-based; conditions: in vivo
HT-29 [15] = experiment: Antitumor activity against human HT-29 cells xenografted in po dosed mouse administered twice daily; assay type: functional, organism-based
LoVo = experiment: Antiproliferative activity against human LoVo cells assessed as reduction in cell viability measured after 4 days by crystal violet staining based assay; assay type: functional; conditions: 96 h

T1 sequence (Q13535 whole entry): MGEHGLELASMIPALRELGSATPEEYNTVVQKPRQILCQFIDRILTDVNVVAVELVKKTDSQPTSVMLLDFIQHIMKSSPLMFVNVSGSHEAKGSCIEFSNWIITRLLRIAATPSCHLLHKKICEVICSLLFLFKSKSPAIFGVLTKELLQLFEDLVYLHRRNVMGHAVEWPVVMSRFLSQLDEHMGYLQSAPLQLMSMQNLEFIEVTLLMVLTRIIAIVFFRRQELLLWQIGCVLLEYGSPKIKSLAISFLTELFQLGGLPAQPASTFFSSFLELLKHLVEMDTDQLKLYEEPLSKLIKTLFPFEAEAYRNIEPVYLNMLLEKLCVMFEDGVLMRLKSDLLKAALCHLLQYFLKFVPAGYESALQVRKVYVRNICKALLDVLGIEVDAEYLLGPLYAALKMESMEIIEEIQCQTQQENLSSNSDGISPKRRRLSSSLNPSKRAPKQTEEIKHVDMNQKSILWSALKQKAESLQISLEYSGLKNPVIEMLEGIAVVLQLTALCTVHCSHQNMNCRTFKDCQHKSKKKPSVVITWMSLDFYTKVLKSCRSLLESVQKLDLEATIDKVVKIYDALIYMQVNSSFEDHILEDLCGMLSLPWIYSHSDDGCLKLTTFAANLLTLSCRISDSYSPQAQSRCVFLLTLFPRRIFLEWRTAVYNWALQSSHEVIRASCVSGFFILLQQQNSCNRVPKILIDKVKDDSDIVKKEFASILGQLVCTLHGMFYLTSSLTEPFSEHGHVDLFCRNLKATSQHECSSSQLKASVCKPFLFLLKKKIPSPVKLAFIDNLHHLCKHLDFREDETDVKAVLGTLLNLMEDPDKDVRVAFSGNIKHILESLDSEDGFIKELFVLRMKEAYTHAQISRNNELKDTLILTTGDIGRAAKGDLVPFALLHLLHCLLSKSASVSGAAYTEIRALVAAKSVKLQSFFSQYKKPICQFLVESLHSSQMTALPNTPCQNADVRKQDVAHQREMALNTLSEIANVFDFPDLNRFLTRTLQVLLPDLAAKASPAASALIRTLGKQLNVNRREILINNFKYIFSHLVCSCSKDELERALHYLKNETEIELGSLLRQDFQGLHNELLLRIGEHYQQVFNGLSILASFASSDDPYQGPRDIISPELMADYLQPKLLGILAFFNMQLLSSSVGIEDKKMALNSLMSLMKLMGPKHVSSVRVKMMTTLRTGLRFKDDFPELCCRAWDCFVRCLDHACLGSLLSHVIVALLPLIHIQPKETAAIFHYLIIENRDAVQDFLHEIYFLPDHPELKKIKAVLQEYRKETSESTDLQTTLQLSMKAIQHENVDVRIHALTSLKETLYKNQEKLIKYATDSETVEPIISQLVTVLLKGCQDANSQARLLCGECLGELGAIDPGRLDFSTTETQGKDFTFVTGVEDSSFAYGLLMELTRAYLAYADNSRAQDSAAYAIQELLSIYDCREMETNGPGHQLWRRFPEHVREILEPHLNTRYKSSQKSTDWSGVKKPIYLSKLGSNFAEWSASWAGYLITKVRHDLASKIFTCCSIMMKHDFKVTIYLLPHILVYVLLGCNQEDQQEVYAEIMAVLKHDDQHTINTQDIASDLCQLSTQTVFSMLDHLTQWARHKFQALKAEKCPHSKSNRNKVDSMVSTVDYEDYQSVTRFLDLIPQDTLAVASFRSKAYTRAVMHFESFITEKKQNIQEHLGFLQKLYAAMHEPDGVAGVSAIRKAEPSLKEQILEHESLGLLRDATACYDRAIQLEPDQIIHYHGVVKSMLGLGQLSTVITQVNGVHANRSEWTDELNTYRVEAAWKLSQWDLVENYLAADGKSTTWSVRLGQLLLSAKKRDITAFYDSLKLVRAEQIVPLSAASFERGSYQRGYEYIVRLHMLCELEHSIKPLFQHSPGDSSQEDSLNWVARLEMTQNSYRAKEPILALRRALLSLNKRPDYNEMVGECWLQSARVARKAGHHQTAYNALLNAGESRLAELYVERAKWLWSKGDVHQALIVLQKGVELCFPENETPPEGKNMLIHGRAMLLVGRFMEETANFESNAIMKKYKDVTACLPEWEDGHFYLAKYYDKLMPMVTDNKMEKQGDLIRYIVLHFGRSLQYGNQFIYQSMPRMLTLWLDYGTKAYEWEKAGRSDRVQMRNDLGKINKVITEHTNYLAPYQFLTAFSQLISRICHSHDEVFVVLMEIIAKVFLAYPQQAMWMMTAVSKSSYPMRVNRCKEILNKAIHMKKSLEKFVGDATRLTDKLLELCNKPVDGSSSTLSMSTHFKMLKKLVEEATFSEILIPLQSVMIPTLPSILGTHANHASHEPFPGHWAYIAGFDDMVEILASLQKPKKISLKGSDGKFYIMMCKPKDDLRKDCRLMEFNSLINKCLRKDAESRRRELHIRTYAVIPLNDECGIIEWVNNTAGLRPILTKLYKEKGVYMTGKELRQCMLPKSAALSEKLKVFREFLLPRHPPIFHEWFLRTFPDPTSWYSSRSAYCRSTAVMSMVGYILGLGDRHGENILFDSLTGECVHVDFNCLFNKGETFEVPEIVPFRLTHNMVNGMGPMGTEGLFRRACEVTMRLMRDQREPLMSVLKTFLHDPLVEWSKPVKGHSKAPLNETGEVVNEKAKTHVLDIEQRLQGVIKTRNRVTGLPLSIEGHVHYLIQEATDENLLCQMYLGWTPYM
Voltage-gated inwardly rectifying potassium channel KCNH2, sequence (Q12809 whole entry): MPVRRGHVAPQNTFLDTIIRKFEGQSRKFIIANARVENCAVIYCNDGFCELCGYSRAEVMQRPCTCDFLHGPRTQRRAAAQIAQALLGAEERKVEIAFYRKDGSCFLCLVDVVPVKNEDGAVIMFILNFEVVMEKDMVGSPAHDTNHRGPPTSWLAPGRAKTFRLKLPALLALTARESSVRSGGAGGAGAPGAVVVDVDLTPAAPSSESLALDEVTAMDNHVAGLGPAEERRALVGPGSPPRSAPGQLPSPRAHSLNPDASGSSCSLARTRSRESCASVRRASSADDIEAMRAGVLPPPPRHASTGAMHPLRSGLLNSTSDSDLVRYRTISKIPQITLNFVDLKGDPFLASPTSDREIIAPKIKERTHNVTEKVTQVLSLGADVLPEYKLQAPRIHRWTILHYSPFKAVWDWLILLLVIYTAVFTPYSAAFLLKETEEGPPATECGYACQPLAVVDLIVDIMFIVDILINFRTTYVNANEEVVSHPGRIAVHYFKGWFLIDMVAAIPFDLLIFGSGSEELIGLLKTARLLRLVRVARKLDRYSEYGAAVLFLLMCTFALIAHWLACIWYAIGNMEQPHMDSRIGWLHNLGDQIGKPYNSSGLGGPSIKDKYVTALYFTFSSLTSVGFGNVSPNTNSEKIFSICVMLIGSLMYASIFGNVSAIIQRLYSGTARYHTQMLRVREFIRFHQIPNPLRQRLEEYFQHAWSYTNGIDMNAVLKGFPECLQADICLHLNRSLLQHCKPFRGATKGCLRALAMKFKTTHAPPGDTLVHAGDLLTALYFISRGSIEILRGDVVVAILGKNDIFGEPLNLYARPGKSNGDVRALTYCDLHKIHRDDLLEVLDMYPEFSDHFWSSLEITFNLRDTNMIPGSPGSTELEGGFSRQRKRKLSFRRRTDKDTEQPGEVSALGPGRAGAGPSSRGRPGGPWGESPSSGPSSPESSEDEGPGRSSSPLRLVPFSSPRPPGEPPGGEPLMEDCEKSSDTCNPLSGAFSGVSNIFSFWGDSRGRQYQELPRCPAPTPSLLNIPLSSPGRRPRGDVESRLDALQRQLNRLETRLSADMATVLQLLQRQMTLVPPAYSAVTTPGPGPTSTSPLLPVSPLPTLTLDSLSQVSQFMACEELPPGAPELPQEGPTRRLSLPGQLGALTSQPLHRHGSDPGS

SMILES | IC50 [1] | IC50 (HT-29 [2]) | IC50 [4] | also measured
CC(C)Oc1cc(N2CCOCC2)nc2c(-c3ccc[nH]c3=O)nccc12 | > 20000 nM | – | – | –
CC(C)Oc1cc(N2C[C@@H]3C[C@H]2CO3)nc2c(-c3ccn[nH]3)nccc12 | 922 nM | – | – | –
CC(C)Oc1cc(N2CCOCC2)nc2c(-c3ccn[nH]3)cccc12 | 5050 nM | – | – | –
CC(C)Oc1cc(N2CCOCC2)nc2c(-c3cccnc3)nccc12 | 18100 nM | – | – | –
CC(C)Oc1cc(N2CCOCC2)nc2c(C3CCNC3)nccc12 (stereo not given) | > 20000 nM | – | – | –
CCC1COCCN1c1cc(OC(C)C)c2ccnc(-c3ccn[nH]3)c2n1 (stereo not given) | 1860 nM | – | – | –
Cc1nccn1-c1cc(N2CCOC[C@H]2C)nc2c(-c3ccn[nH]3)nccc12 | 25 nM | 192 nM | 76 nM | Ratio IC50 [3]: 263
C[C@@H]1COCCN1c1cc(C2(S(C)(=O)=O)CC2)c2ccnc(-c3ccn[nH]3)c2n1 | 15 nM | 268 nM | 86 nM | Ratio IC50 [3]: 71
CS(=O)(=O)c1ccc(-c2cc(N3CCOCC3)nc3c(-c4cc[nH]n4)nccc23)cc1 | – | – | 380 nM | chromatographic logD [5]: 2.1; IC50 [6]: 5800 nM; solubility at 24 h (physchem): < 1 µg/mL; CLH [7]: 11.5 mL/min/kg; CLH [8]: 10.7 mL/min/kg; Papp A→B at 2 h, 2 µM [9]: 10.2 ×10⁻⁶ cm/s; efflux ratio at 2 µM [10]: 2.1; bioavailability [11]: 14%; half-life [12]: 55.8 min; Vd [13]: 2 L/kg; clearance [14]: 25 mL/min/kg
Cc1cc(-c2nccc3c(OC(C)C)cc(N4CCOCC4)nc23)n[nH]1 | 12700 nM | – | – | –
CC(C)Oc1cc(N2CCOCC2)nc2c(-c3cccc(=O)[nH]3)nccc12 | > 20000 nM | – | – | –
CS(=O)(=O)c1ccc(-c2cc(N3CCOCC3)nc3c(-c4ccn[nH]4)nccc23)cc1 | – | 704 nM | – | Ratio IC50 [3]: 13; Activity (HT-29 [15]): Active; IC50 (LoVo): 315 nM
CCS(=O)(CC)=Nc1cc(N2CCOC[C@H]2C)nc2c(-c3ccn[nH]3)nccc12 | 22 nM | 168 nM | 30 nM | Ratio IC50 [3]: 217
C[C@@H]1COCCN1c1cc(N2CCN(S(C)(=O)=O)CC2)c2ccnc(-c3ccn[nH]3)c2n1 | 5 nM | 233 nM | 59 nM | Ratio IC50 [3]: 44
CC(C)Oc1cc(N2CCOCC2)nc2c(-c3cn[nH]c3)nccc12 | 3690 nM | – | – | –
CC(C)Oc1cc(N2CCOCC2(C)C)nc2c(-c3ccn[nH]3)nccc12 | > 20000 nM | – | – | –
CC(C)Oc1cc(N2CCOC3CC32)nc2c(-c3ccn[nH]3)nccc12 (stereo not given) | 1510 nM | – | – | –
COC1(C)CN(c2cc(OC(C)C)c3ccnc(-c4ccn[nH]4)c3n2)C1 | > 20000 nM | – | – | –
C[C@@H]1COCCN1c1cc(C2CCOCC2)c2ccnc(-c3ccn[nH]3)c2n1 | – | 292 nM | – | –
CC(C)Oc1cc(N2CCOCC2)nc2c(-c3ccc[nH]3)nccc12 | – | – | > 3000 nM | –
COc1cccc(-c2nccc3c(OC(C)C)cc(N4CCOCC4)nc23)n1 | 13200 nM | – | – | –
Cc1cn[nH]c1-c1nccc2c(OC(C)C)cc(N3CCOCC3)nc12 | 5640 nM | – | – | –
CC(C)Oc1cc(N2CCOCC2)nc2c(-c3cccc(C(N)=O)c3)nccc12 | 17200 nM | – | – | –

SMILES | IC50 [1] | IC50 (HT-29 [2]) | IC50 [4] | also measured
CC(C)Oc1cc(N2CCOCC2)nc2cnccc12 | > 20000 nM | – | – | –
C[C@@H]1COCCN1c1cc(C#Cc2cccnc2)c2ccnc(-c3ccn[nH]3)c2n1 | 22 nM | 405 nM | 227 nM | Ratio IC50 [3]: 8
Cc1nc(S(C)(=N)=O)ccc1-c1cc(N2CCOC[C@H]2C)nc2c(-c3ccn[nH]3)nccc12 (stereo not given in full) | 10 nM | 323 nM | 266 nM | Ratio IC50 [3]: 16
CC(C)Oc1cc(N2CCOCC2)nc2c(-c3cnc[nH]3)nccc12 | 3400 nM | – | – | –
C[C@@H]1COCCN1c1cc(N(C)c2ccc(F)cc2)c2ccnc(-c3ccn[nH]3)c2n1 | 9 nM | 381 nM | 70 nM | Ratio IC50 [3]: 42
CNC(=O)c1nccc2c(OC(C)C)cc(N3CCOCC3)nc12 | > 20000 nM | – | – | –
CC(C)Oc1cc(N2CCOCC2C(F)(F)F)nc2c(-c3ccn[nH]3)nccc12 (stereo not given) | 8610 nM | – | – | –
CC(C)Oc1cc(N2CCO[C@H](C)C2)nc2c(-c3ccn[nH]3)nccc12 | 1500 nM | – | – | –
CC(C)Oc1cc(N2CCOC[C@H]2C)nc2c(-c3ccn[nH]3)nccc12 | – | 929 nM | 154 nM | Ratio IC50 [3]: 25
CC(C)Oc1cc(N2CCOCC2)nc2c(-c3ccnn3C)nccc12 | 12500 nM | – | – | –
CC(C)Oc1cc(N2CCO[C@@H](C)C2)nc2c(-c3ccn[nH]3)nccc12 | 1970 nM | – | – | –
CC(C)Oc1cc(N2C[C@H]3COC[C@H]3C2)nc2c(-c3ccn[nH]3)nccc12 | 9440 nM | – | – | –
CC(C)Oc1cc(N2CCOCC2)nc2c(-c3cc4ccccc4[nH]3)nccc12 | > 20000 nM | – | – | –
C[C@@H]1COCCN1c1cc(-c2cnc3n2CCC3)c2ccnc(-c3ccn[nH]3)c2n1 | – | 125 nM | 82 nM | Ratio IC50 [3]: 59
CC(C)Oc1cc(N2CC(F)(F)OC(F)(F)C2)nc2c(-c3ccn[nH]3)nccc12 | > 20000 nM | – | – | –
CCP(=O)(CC)c1cc(N2CCOC[C@H]2C)nc2c(-c3ccn[nH]3)nccc12 | – | 498 nM | 289 nM | Ratio IC50 [3]: 61
CC(C)Oc1cc(N2CCOCC2)nc2c(-c3nnn[nH]3)nccc12 | > 20000 nM | – | – | –
C[C@@H]1COCCN1c1cc(-c2cccnc2F)c2ccnc(-c3ccn[nH]3)c2n1 | 8 nM | 175 nM | 44 nM | Ratio IC50 [3]: 50
CC(C)Oc1cc(N2CCOCC2)nc2c(-c3ccn[nH]3)nccc12 | – | – | 424 nM | Ratio IC50 [3]: 5
CC(C)Oc1cc(N2CCOCC2)nc2c(C(N)=O)nccc12 | 3300 nM | – | – | –
CC(C)Oc1cc(N2C3CCC2COC3)nc2c(-c3ccn[nH]3)nccc12 | 310 nM | – | – | –
C[C@@H]1COCCN1c1cc(C(C)(O)C(C)(C)C)c2ccnc(-c3ccn[nH]3)c2n1 (stereo not given in full) | – | 93 nM | – | –
